Experimental data published in ChEMBL document CHEMBL3351414, “Novel 9'-substituted-noscapines: synthesis with Suzuki cross-coupling, structure elucidation and biological evaluation” (Eur J Med Chem, 2014).
Calls of active or inactive are those of the source. The rule behind the calls is not given here.

Tests used:
HeLa [1] = experiment: Induction of apoptosis in human HeLa cells at 6.2 to 50 uM using Annexin-V/PI staining by flow cytometry; type: functional, cell-based; conditions: TDE = time-dependent effect
HeLa [2] = experiment: Effect on PCM1 protein in human HeLa cells assessed as accumulation of pericentriolar material at 25 uM after 24 hrs by immunofluorescence microscopy; type: functional, cell-based
Outline: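 After 24 h at 25 µM, HeLa cells were stained with anti-PCM1 and Alexa-conjugated secondary antibody, with phalloidin-tetramethylrhodamine B for actin and DAPI for nuclei. Cells were imaged by confocal microscopy at 60×.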

HeLa [3] = experiment: Induction of apoptosis in human HeLa cells assessed as caspase 9 cleavage at 25 uM after 24 to 48 hrs by Western blot analysis; type: functional, cell-based
Outline: (§1)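 HeLa cells treated 24 or 48 h at 25 µM, then lysed. 20 µg protein per lane was run on SDS-PAGE and transferred to PVDF. Membranes were probed 2 h at room temperature for cleaved caspase-9, caspase-3, cleaved PARP, Bcl-2, Mcl-1 or Bax, with peroxidase secondary antibody and ECL. β-Actin reprobe served as loading control.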

CA46 [4] = experiment: Cell cycle arrest in human CA46 cells assessed as reduction in mitotic index by Giemsa staining method relative to control; type: functional; design: scale not given: the % may be the effect or the level left
Outline: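 CA46 Burkitt lymphoma cells grown in RPMI 1640 with 17% FBS and 2 mM L-glutamine at 37 °C, 5% CO2, treated 16 h. Cells were swollen 10 min in half-strength PBS, fixed in 0.5% acetic acid–1.5% ethanol, then spread from 25% acetic acid/75% ethanol. Slides were Giemsa-stained. Mitotic cells were those with condensed chromosomes and no nuclear membrane, with ≥200 cells counted per condition.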

CA46 [5] = experiment: Antiproliferative activity against human CA46 cells assessed as reduction in cell viability after 72 hrs by MTT assay; type: functional, cell-based; conditions: CA46, 72 h
LoVo = experiment: Antiproliferative activity against human LoVo cells assessed as reduction in cell viability after 72 hrs by MTT assay; type: functional, cell-based
CA46 [6] = experiment: Cell cycle arrest in human CA46 cells assessed as accumulation at G2/M phase at 5 times IC50 by flow cytometry; type: functional
Jurkat = experiment: Cell cycle arrest in human Jurkat cells assessed as accumulation at G2/M phase at 10 to 25 uM after 24 hrs by flow cytometry; type: functional, cell-based
Outline: (§2)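 5×10^5 HeLa or Jurkat cells exposed to graded compound concentrations for 24 h. Cells were fixed in ice-cold 70% ethanol, lysed with RNase A/0.1% Triton X-100 buffer and stained with propidium iodide. DNA content was read by flow cytometry. Phase percentages are mean ± SEM of three independent experiments.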

PBL = experiment: Cytotoxicity against resting human PBLs assessed as reduction in cell growth; type: cell-based
Outline: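 Peripheral blood lymphocytes from healthy donors, tested either resting (no PHA) or PHA-stimulated. Value is the concentration reducing cell growth by 50%, mean ± SEM of three separate experiments.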

HeLa [7] = experiment: Induction of apoptosis in human HeLa cells assessed as reduction in Mcl-1 expression at 25 uM after 48 hrs by Western blot analysis; type: functional, cell-based; outline: as §1
HeLa [8] = experiment: Induction of apoptosis in human HeLa cells assessed as late necrotic cells at 25 uM after 24 hrs using Annexin-V/PI staining by flow cytometry (reference value: 3.70 %); type: functional
HeLa [9] = experiment: Upregulation of aurora kinase A protein level in human HeLa cells at 25 uM after 24 hrs by Western blot analysis; type: functional, cell-based
HeLa [10] = experiment: Upregulation of cyclin B protein level in human HeLa cells at 25 uM after 24 hrs by Western blot analysis; type: functional, cell-based
HeLa [11] = experiment: Disruption of microtubule network in human HeLa cells assessed as induction of spherical morphology at 25 uM after 24 hrs by immunofluorescence microscopy; type: cell-based
Outline: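 HeLa cells exposed 24 h at 25 µM, fixed in cold 4% formaldehyde for 15 min, and stained with anti-β-tubulin plus Alexa-conjugated secondary antibody, with DAPI counterstain. Cells were imaged by confocal microscopy.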

HeLa [12] = experiment: Induction of apoptosis in human HeLa cells after 24 to 48 hrs using Annexin-V/PI staining by flow cytometry; type: functional, cell-based
HeLa [13] = experiment: Cell cycle arrest in human HeLa cells assessed as accumulation at G2/M phase after 24 hrs by flow cytometry; type: functional, cell-based; outline: as §2
HeLa [14] = experiment: Induction of DNA damage in human HeLa cells assessed as increase in phosphorylated form of histone gamma-H2A.X level at 25 uM after 24 hrs by Western blot analysis; type: functional, cell-based
Outline: (§3)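 HeLa cells treated 24 or 48 h at 25 µM, then washed in PBS and lysed 30 min on ice. 20 µg protein per lane was resolved on 7.5–15% SDS-PAGE and blotted to PVDF. Blots were probed for cyclin B, p-cdc2 Tyr15, cdc25C and γH2A.X, with β-actin reprobe as loading control and ECL detection.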

HeLa [15] = experiment: Cell cycle arrest in human HeLa cells assessed as accumulation at G2/M phase at 25 uM after 24 hrs by flow cytometry; type: functional; outline: as §2
HeLa [16] = experiment: Downregulation of cdc25c protein level in human HeLa cells at 25 uM after 24 hrs by Western blot analysis; type: functional, cell-based; conditions: in the assay text read “after 48 hrs” for “after 24 hrs”; outline: as §3
HeLa [17] = experiment: Induction of DNA damage in human HeLa cells assessed as increase in phosphorylated form of histone gamma-H2A.X level at 25 uM after 48 hrs by Western blot analysis; type: functional, cell-based; outline: as §3
Tubulin = Tubulin (Bos taurus, UniProt Q6B856+Q862L2+Q862F3); experiment: Displacement of [3H]colchicine from bovine brain tubulin assessed as rate of assembly after 10 mins by liquid scintillation counting
HeLa [18] = experiment: Upregulation of cdc25c protein level in human HeLa cells at 25 uM after 24 hrs by Western blot analysis; type: functional, cell-based
HeLa [19] = experiment: Downregulation of cyclin B protein level in human HeLa cells at 25 uM after 48 hrs by Western blot analysis; type: functional, cell-based; outline: as §3

IC50 (LoVo) [µM]	SMILES	Activity (HeLa [1])	Activity (HeLa [2])	Activity (HeLa [3])	Activity (Jurkat)	IC50 (PBL) [µM]	Activity (HeLa [7])	Activity (HeLa [8]) [%]	Activity (HeLa [9])	Activity (HeLa [10])	Activity (HeLa [11]) [%]	Activity (HeLa [12])	Activity (HeLa [13])	Activity (HeLa [14])	Activity (HeLa [15]) [%]	Activity (HeLa [16])	also measured
66.3	COc1ccc2c(c1OC)C(=O)O[C@@H]2[C@H]1c2c(c(C)c3c(c2OC)OCO3)CCN1C	tde	Active	Active	Active	> 200	Active	17.1	Active	Active	70	Dose-dependent effect	Dose-dependent effect	Active	>80	–	Activity (CA46 [4]): 38%; IC50 (CA46 [5]): 18 µM; Activity (CA46 [6]): >80%
42.8	COc1ccc2c(c1OC)C(=O)O[C@@H]2[C@H]1c2c(c(Br)c3c(c2OC)OCO3)CCN1C	tde	Active	Active	–	> 200	Active	53.7	–	–	70	Dose-dependent effect	Dose-dependent effect	–	>80	Active	Activity (HeLa [17]): Active; IC50 (Tubulin): > 400 µM
41.8	COc1ccc2c(c1OC)C(=O)O[C@@H]2[C@H]1c2c(c(-c3ccc(C)cc3)c3c(c2OC)OCO3)CCN1C	tde	–	Active	Active	> 200	Active	11.1	Active	Active	–	Dose-dependent effect	Dose-dependent effect	Active	>80	Active	Activity (HeLa [18]): Active; Activity (HeLa [19]): Active
